Assay results taken from ChEMBL document CHEMBL1641579, “Synthesis and biological evaluation of 7-substituted-1-(3-bromophenylamino)isoquinoline-4-carbonitriles as inhibitors of myosin light chain kinase and epidermal growth factor receptor” (Bioorg Med Chem, 2011).

Key:
Format in all cases: functional
[1] = Growth inhibition of human NCI-H1819 cells assessed as ATP level after 96 hrs by CellTiter-Glo assay; settings: NCI-H1819, 96 h
Summary of the method: (§1)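 NSCLC lines maintained as previously described, authenticated by mutational analysis and SNP arrays. Cells seeded and incubated 24 h, then given compound (DMSO stocks) as 10 threefold serial dilutions. Viability read after 96 h as cellular ATP content (CellTiter-Glo). GI50 derived by curve fitting of half-maximal inhibition.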

[2] = Growth inhibition of human HCC2279 cells assessed as ATP level after 96 hrs by CellTiter-Glo assay
Summary of the method: (§2)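 NSCLC lines maintained as in earlier work and authenticated by mutational analysis and SNP arrays. Cells were plated in 384-well format and allowed 24 h before compound addition as 10 threefold serial dilutions (DMSO stocks). After 96 h, viability was read as cellular ATP by CellTiter-Glo. GI50 was fitted with an R package.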

[3] = test system: NCI-H157; experiment: Growth inhibition of human NCI-H157 cells assessed as ATP level after 96 hrs by CellTiter-Glo assay; settings: NCI-H157, 96 h; summary of the method: as §2
[4] = Growth inhibition of human H820 cells assessed as ATP level after 96 hrs by CellTiter-Glo assay; settings: NCI-H820, 96 h; summary of the method: as §2
[5] = Growth inhibition of human NCI-H2077 cells assessed as ATP level after 96 hrs by CellTiter-Glo assay; settings: NCI-H2077, 96 h
[6] = Growth inhibition of human HCC95 cells assessed as ATP level after 96 hrs by CellTiter-Glo assay; settings: HCC95, 96 h; summary of the method: as §2
[7] = test system: NCI-H661; experiment: Growth inhibition of human NCI-H661 cells assessed as ATP level after 96 hrs by CellTiter-Glo assay; settings: NCI-H661, 96 h
[8] = test system: NCI-H358; experiment: Growth inhibition of human NCI-H358 cells assessed as ATP level after 96 hrs by CellTiter-Glo assay; settings: NCI-H358, 96 h
[9] = Growth inhibition of human HCC193 cells assessed as ATP level after 96 hrs by CellTiter-Glo assay; settings: HCC193, 96 h; summary of the method: as §2
[10] = Growth inhibition of human NCI-H2887 cells assessed as ATP level after 96 hrs by CellTiter-Glo assay; settings: NCI-H2887, 96 h
[11] = test system: NCI-H1650; experiment: Growth inhibition of human NCI-H1650 cells assessed as ATP level after 96 hrs by CellTiter-Glo assay; settings: NCI-H1650, 96 h; summary of the method: as §2
[12] = Growth inhibition of human LouNH91 cells assessed as ATP level after 96 hrs by CellTiter-Glo assay; settings: LOU-NH91, 96 h; summary of the method: as §2
[13] = Growth inhibition of human HCC461 cells assessed as ATP level after 96 hrs by CellTiter-Glo assay; settings: HCC461, 96 h; summary of the method: as §2
[14] = test system: Calu-6; experiment: Growth inhibition of human Calu6 cells assessed as ATP level after 96 hrs by CellTiter-Glo assay; settings: Calu-6, 96 h; summary of the method: as §2
[15] = Growth inhibition of human HCC366 cells assessed as ATP level after 96 hrs by CellTiter-Glo assay; settings: HCC366, 96 h; summary of the method: as §2
[16] = test system: SK-LU-1; experiment: Growth inhibition of human SKLU1 cells assessed as ATP level after 96 hrs by CellTiter-Glo assay; settings: SK-LU-1, 96 h
[17] = Growth inhibition of human HCC1171 cells assessed as ATP level after 96 hrs by CellTiter-Glo assay; settings: HCC1171, 96 h; summary of the method: as §2
[18] = Growth inhibition of human HCC1195 cells assessed as ATP level after 96 hrs by CellTiter-Glo assay; summary of the method: as §2
[19] = Growth inhibition of human NCI-H1915 cells assessed as ATP level after 96 hrs by CellTiter-Glo assay; settings: NCI-H1915, 96 h
Summary of the method: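 Human NSCLC cells, maintained as described previously and authenticated by mutational analysis and SNP arrays, were plated and incubated 24 h. Compounds were dissolved in DMSO and added as 10 threefold serial dilutions. Viability was read after 96 h as cellular ATP content by luminescence, and half-maximal inhibitory concentrations were fitted to give GI50.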

[20] = test system: NCI-H2122; experiment: Growth inhibition of human NCI-H2122 cells assessed as ATP level after 96 hrs by CellTiter-Glo assay; settings: NCI-H2122, 96 h
[21] = Growth inhibition of human H441 cells assessed as ATP level after 96 hrs by CellTiter-Glo assay; settings: NCI-H441, 96 h; summary of the method: as §2
[22] = test system: LCLC-97TM1; experiment: Growth inhibition of human LCLC97TM1 cells assessed as ATP level after 96 hrs by CellTiter-Glo assay; settings: LCLC-97TM1, 96 h; summary of the method: as §2
[23] = Growth inhibition of human HCC78 cells assessed as ATP level after 96 hrs by CellTiter-Glo assay; settings: HCC78, 96 h; summary of the method: as §2
[24] = Growth inhibition of human HCC515 cells assessed as ATP level after 96 hrs by CellTiter-Glo assay; settings: HCC515, 96 h; summary of the method: as §2
[25] = test system: NCI-H1648; experiment: Growth inhibition of human NCI-H1648 cells assessed as ATP level after 96 hrs by CellTiter-Glo assay; settings: NCI-H1648, 96 h; summary of the method: as §2
[26] = test system: NCI-H2228; experiment: Growth inhibition of human NCI-H2228 cells assessed as ATP level after 96 hrs by CellTiter-Glo assay; settings: NCI-H2228, 96 h
[27] = test system: NCI-H1355; experiment: Growth inhibition of human NCI-H1355 cells assessed as ATP level after 96 hrs by CellTiter-Glo assay; settings: NCI-H1355, 96 h; summary of the method: as §2
[28] = Growth inhibition of human NCI-H2882 cells assessed as ATP level after 96 hrs by CellTiter-Glo assay; settings: NCI-H2882, 96 h
[29] = Growth inhibition of human HCC44 cells assessed as ATP level after 96 hrs by CellTiter-Glo assay; settings: HCC44, 96 h; summary of the method: as §2
[30] = test system: NCI-H28; experiment: Growth inhibition of human NCI-H28 cells assessed as ATP level after 96 hrs by CellTiter-Glo assay; settings: NCI-H28, 96 h
[31] = test system: NCI-H1792; experiment: Growth inhibition of human NCI-H1792 cells assessed as ATP level after 96 hrs by CellTiter-Glo assay; settings: NCI-H1792, 96 h; summary of the method: as §1
[32] = test system: NCI-H2009; experiment: Growth inhibition of human NCI-H2009 cells assessed as ATP level after 96 hrs by CellTiter-Glo assay; settings: NCI-H2009, 96 h
[33] = test system: NCI-H1563; experiment: Growth inhibition of human NCI-H1563 cells assessed as ATP level after 96 hrs by CellTiter-Glo assay; settings: NCI-H1563, 96 h; summary of the method: as §2
[34] = test system: NCI-H1395; experiment: Growth inhibition of human NCI-H1395 cells assessed as ATP level after 96 hrs by CellTiter-Glo assay; settings: NCI-H1395, 96 h; summary of the method: as §2
[35] = test system: NCI-H2030; experiment: Growth inhibition of human NCI-H2030 cells assessed as ATP level after 96 hrs by CellTiter-Glo assay; settings: NCI-H2030, 96 h

GI50 [3]: 12 µM | GI50 [7]: 14 µM | GI50 [8]: 14.5 µM | GI50 [11]: 15.7 µM | GI50 [14]: 16.4 µM | GI50 [16]: 16.6 µM | GI50 [20]: 18.8 µM | GI50 [25]: 21.1 µM | GI50 [26]: 21.9 µM | GI50 [27]: 22.9 µM | GI50 [30]: 24.8 µM | GI50 [31]: 26.3 µM | GI50 [32]: 26.3 µM | GI50 [33]: 30.9 µM | GI50 [34]: 31.3 µM | GI50 [35]: 34.3 µM
SMILES: CN(C)C/C=C/C(=O)Nc1ccc2c(C#N)cnc(Nc3cccc(Br)c3)c2c1
GI50 [1]: 7.59 µM | GI50 [2]: 10.6 µM | GI50 [4]: 12.9 µM | GI50 [5]: 13.2 µM | GI50 [6]: 13.3 µM | GI50 [9]: 15.3 µM | GI50 [10]: 15.5 µM | GI50 [12]: 15.7 µM | GI50 [13]: 16 µM | GI50 [15]: 16.6 µM | GI50 [17]: 17.4 µM | GI50 [18]: 17.6 µM | GI50 [19]: 18.2 µM | GI50 [21]: 19.1 µM | GI50 [22]: 19.5 µM | GI50 [23]: 19.7 µM | GI50 [24]: 20.4 µM | GI50 [28]: 23.7 µM | GI50 [29]: 23.7 µM
